# Cneo AK release = Cryptococcus neoformans lysis via adenylate kinase release | C. neoformans lysis, adenylate kinase release luminescence, 4 h; normalised: neutral wells 0, clomiphene wells 100 | lysis activity, % at 15 µM | 360,000 tested, 0.2% active;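 active = mean lysis activity across replicates of at least 80%, whatever share of replicates individually reach that level; inactive = mean lysis activity below 80%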
#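 read-out = cell lysis signal | test system = log-phase Cryptococcus neoformans yeast cells | input = cells at 5 × 10^6 per mL | medium = fresh YPD growth medium | signal = luminescent adenylate kinase detection reagent | timing = 4 h at 37 °C static, read 1 h later | dosing = single dose | controls = Clomiphene as positive lysis control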
# HIV Env fusion = blocks HIV Env-driven cell-cell fusion | HeLa-JRFL Env/CEM21 cell fusion, luciferase | AID 651610 | 360,000 tested, 1.1% active | inhibition, % at 12.3 µM;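 active = mean replicate inhibition score of at least 50 and every replicate individually at or above 50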;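 also: 0% = plate neutral controls and 100% = maraviroc near 300 nM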
# INS-1E GSIS act = GLuc luminescence reporter in INS-1E cells, primary screen for activators of glucose-dependent secretion of insulin; 370,000 tested, 0.61% active; AID 743287; activation, % at 16.6 µM; INS-1E GLuc reporter insulin secretion, 2-3 h;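 active = lowest replicate activation of at least 40%, so every replicate reaches that level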;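 also: 0% = median of neutral control wells and 100% = median of IBMX positive control wells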
# CDK5 p35 inh = inhibitors of human CDK5/p35 kinase; Recombinant CDK5/p35, ADP-Glo luminescence, 60 min; Q00535+Q15078; AID 488839; inhibition, % at 10 µM; 330,000 tested, 0.01% active;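 active = highest replicate inhibition of at least 50% and at least 75% of replicates reaching 50%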;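 also: plate controls were DMSO neutral control for no effect and GW8510 at 10 µM for full effect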
# Target sequence (Q00535 whole entry, looked up): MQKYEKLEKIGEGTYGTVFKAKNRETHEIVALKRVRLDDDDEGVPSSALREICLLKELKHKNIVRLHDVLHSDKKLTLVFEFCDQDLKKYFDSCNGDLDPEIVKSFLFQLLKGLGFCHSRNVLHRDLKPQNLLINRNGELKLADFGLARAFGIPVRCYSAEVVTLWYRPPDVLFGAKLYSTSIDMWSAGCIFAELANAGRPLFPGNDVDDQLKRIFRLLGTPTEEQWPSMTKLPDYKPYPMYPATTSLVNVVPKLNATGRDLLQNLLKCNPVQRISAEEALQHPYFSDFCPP
# Target sequence (Q15078 whole entry, looked up): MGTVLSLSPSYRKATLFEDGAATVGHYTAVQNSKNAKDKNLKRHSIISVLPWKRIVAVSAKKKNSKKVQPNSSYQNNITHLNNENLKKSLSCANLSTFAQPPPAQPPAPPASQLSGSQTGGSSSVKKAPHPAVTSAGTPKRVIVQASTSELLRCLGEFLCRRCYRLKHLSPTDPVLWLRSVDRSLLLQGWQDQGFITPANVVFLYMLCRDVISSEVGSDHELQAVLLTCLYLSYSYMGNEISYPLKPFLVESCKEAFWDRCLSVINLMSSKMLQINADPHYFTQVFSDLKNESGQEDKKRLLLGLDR
# dFosB act = enhances mouse delta FosB homodimer DNA binding. P13346. purified delta FosB, TAMRA-CDK5 oligo fluorescence polarization; percent of positive-control signal above neutral wells. activation, % at 25 µM. 340,000 tested, 0.99% active;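 active = mean activation above about 17%, with every replicate also reaching it, limit read from the data, passing the limit was not always enough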
# PAX8 reporter = lowers PAX8-driven luciferase in RMG-I cells | RMG-I TPO-luciferase reporter, SteadyGlo, 24 h | AID 652154 | inhibition, % at 12.6 µM | 360,000 tested, 1.2% active;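 active = mean replicate inhibition at least 60% with every replicate also reaching 60%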;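 also: luciferase light reporting Pax8 driven TPO promoter activity; plate controls were median of neutral control wells for no effect and mitoxantrone controls for full effect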
# Starred values were filed as active, the others as inactive; u = inconclusive; x = no result given; ! = not active in a repeat; [ ] = dose if it differs, or a comment. Only some compounds are listed: those with a hit (about 2.9% of all), similar ones and a draw of the others.
SMILES,Cneo AK release,HIV Env fusion,INS-1E GSIS act,CDK5 p35 inh,dFosB act,PAX8 reporter
CCOc1ccc(Nc2cc(C)nc(-n3nc(C)cc3C)n2)cc1,11,-207,x,1,-7,68*
COc1ccc(S(=O)(=O)N(C)C[C@H]2Oc3c(NC(=O)C4CCOCC4)cccc3C(=O)N([C@H](C)CO)C[C@@H]2C)cc1,53,x,2,x,x,x
Cc1ccccc1CSCc1ccc(C(=O)NCCCN2CCOCC2)o1,0,-2,46*,1,-7,8
CSc1ccc2nnc(-c3cccc(F)c3)n2n1,2,-24,53*,1,-21,x
O=C(C(=O)N(C1CCCCC1)C1CCCCC1)c1ccccc1,x,1,73*,x,x,-8
CCOC(CNc1ncnc2sc(-c3ccccc3)cc12)OCC,-1,-5,0,-2,-2,-14
C[C@@H]1CN([C@H](C)CO)C(=O)c2cccc(NC(=O)Nc3ccc(C(F)(F)F)cc3)c2O[C@H]1CN(C)Cc1ccc(C(F)(F)F)cc1,-1,59*[16.7 µM],-5,x,x,-4
C[C@H](CO)N1C[C@H](C)[C@@H](CN(C)S(=O)(=O)c2ccc(F)cc2)Oc2ccc(NC(=O)Nc3cccc4ccccc34)cc2CC1=O,3,20[16.7 µM],-42,x,x,4
Cc1c(-c2nc(N)nc(Nc3ccccc3F)n2)oc2ccccc12,-1,-391,x,0,-10,x
O=C(Cn1nc(CNc2ccc(Br)cc2)[n+]2c1CCCCC2)c1ccc([N+](=O)[O-])cc1,-2,20,x,2,-9,71*
C[C@@H]1CCCCO[C@H](CN(C)Cc2ccc(C(F)(F)F)cc2)[C@@H](C)CN([C@H](C)CO)C(=O)c2cc(NC(=O)c3ccccc3)ccc2O1,6,9[16.7 µM],7,x,x,23
CCC(=O)N(C)C[C@@H]1Oc2ncc(C3=CCCC3)cc2C(=O)N([C@H](C)CO)C[C@H]1C,0,-7[16.7 µM],7,x,x,x
O=C(Cc1ccncc1)N[C@H]1CC[C@H](CCn2cc(-c3ccccc3F)nn2)O[C@H]1CO,-2,27[16.7 µM],-16,x,x,17
C[C@@H]1CN([C@@H](C)CO)C(=O)c2cccc(NC(=O)CCCCCC(=O)Nc3ccccc3N)c2O[C@@H]1CN(C)S(=O)(=O)c1cn(C)cn1,x,x,4,x,x,-6
C[C@@H]1CCCCO[C@@H](CN(C)Cc2ccc(Cl)c(Cl)c2)[C@@H](C)CN([C@@H](C)CO)C(=O)c2cc(NC(=O)Nc3ccccc3)ccc2O1,8,13[16.7 µM],-1,x,x,81*
COc1ccccc1NC(=O)N(C)C[C@H]1Oc2ncc(C#CCC(C)C)cc2C(=O)N([C@@H](C)CO)C[C@@H]1C,0,-11[16.7 µM],-11,x,x,-7
CO[C@@H]1CN(C)C(=O)c2ccc(NS(=O)(=O)c3ccc(C)cc3)cc2OC[C@H](C)N(Cc2nccs2)C[C@@H]1C,-9,x,-14,x,x,5
CN(C)CC(=O)Nc1ccc2c(c1)[C@H]1C[C@@H](CC(=O)NCCc3ccccc3)O[C@H](CO)[C@H]1O2,-1,60*[16.7 µM],3,x,x,2
CC(C)NC(=O)N(C)C[C@@H]1OCCCC[C@H](C)Oc2ccc(NC(=O)Nc3ccc(C(F)(F)F)cc3)cc2C(=O)N([C@@H](C)CO)C[C@H]1C,-2,u,15,x,x,63*
CCOC(=O)c1csc(-c2ccc(OC)c(OC)c2)n1,x,-20,50*,-1,-9,-1
CCC(C)(C)NC(=O)C(NS(=O)(=O)c1cccs1)c1ccccc1 (configuration not stated),2,71*,3,5,0,-11
CCCCCCCCN1C(=O)[C@H](CC(=O)NCc2ccccc2)C[C@@]2(C(=O)OCC)CCCC=C12,x,20,31,x,x,18
C[C@@H]1CN(C)C(=O)c2cccnc2O[C@@H]1CN(C)S(C)(=O)=O,x,x,21,x,x,x
CO[C@@H]1CN(C)C(=O)c2ccc(NS(=O)(=O)c3ccc(F)cc3)cc2OC[C@H](C)NC[C@H]1C,-4,6[16.7 µM],14,x,x,13
CC1CCC(C(C)C)C(OC(=O)Cn2c(-c3ccc(F)cc3)[n+](C)c3ccccc32)C1 (configuration not stated),-1,65*,62,0,-3,94*
SMILES,Cneo AK release,HIV Env fusion,INS-1E GSIS act,CDK5 p35 inh,dFosB act,PAX8 reporter
Cc1cc(/C=N/n2cnnc2)c(C)n1-c1ccc(OCc2ccc(F)cc2)cc1,-27,66*,x,-1,-14,x
O=C(Nc1ccc([N+](=O)[O-])cc1)C1CC1(c1ccccc1)c1ccccc1 (configuration not stated),x,9,-31,1,0,19
N#C/C(=C\c1ccc(N2CCCCC2)o1)C(=O)Nc1cccc(Br)c1,x,-66,-9,1,-9,-21
CN1CCCCC(NC(=O)COCc2ccccc2)C1=O (configuration not stated),x,-16,10,x,x,-3
Cc1ccc(Nc2nc(N)nc(CN3CCN(Cc4ccc5c(c4)OCO5)CC3)n2)cc1Cl,1,69*,x,0,11,x
O=C(Nc1cccc([N+](=O)[O-])c1)c1ccc([N+](=O)[O-])o1,1,-12,-2,x,x,u
O=C(Nc1ccc(Cl)cc1)N[C@H]1CC[C@@H](CCNS(=O)(=O)c2ccccc2F)O[C@@H]1CO,-1,-5[16.7 µM],-15,x,x,23
COc1cc(NC(=O)CN2C(=O)C(=O)N(CC(C)C)C2=O)cc(OC)c1,-1,-8,43*,0,-2,x
CCc1nc(SCc2ccc(C(=O)OC)o2)n[nH]1,0,5,-2,0,4,-6
COC(=O)C(CC(C)C)N(Cc1cc(OC)cc(OC)c1)S(=O)(=O)c1ccccc1Br (configuration not stated),2,59*,-5,-1,3,3
Cc1cc(C)c2oc(C(=O)Nc3ccc(S(=O)(=O)Nc4nccs4)cc3)cc(=O)c2c1,x,0,15,-2,2,-7
Nc1nonc1-n1nnc(C(=O)N/N=C/c2ccc(O)cc2)c1COc1ccc(F)cc1,1,2,7,2,-4,-20
CC(=O)c1sc(NC(=O)CCS(=O)(=O)c2ccc(F)cc2)nc1C,0,11,3,x,x,77*
C/C=C/c1ccc([C@@H]2[C@@H](CNC(=O)C3CC3)N(C(=O)CC)[C@H]2CO)cc1,93*,x,8,x,x,-47

# Screens deposited in PubChem BioAssay by Broad Institute.
